Measurements reported in ChEMBL document CHEMBL3351371, “Design and synthesis of phenolic hydrazide hydrazones as potent poly(ADP-ribose) glycohydrolase (PARG) inhibitors” (Bioorg Med Chem Lett, 2014).

Biological target: Poly(ADP-ribose) glycohydrolase (Rattus norvegicus, UniProt Q9QYM2)
Assay: Inhibition of rat testis GST-tagged PARG catalytic activity after 30 mins using [32P]poly(ADP-ribose) by radioassay
In short: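 Recombinant rat PARG (from testis cDNA) expressed in E. coli as GST fusion (GST-RPG, 136 kDa), 15 ng per reaction. Compound in DMSO added to 4 μM [32P]poly(ADP-ribose) in 20 mM potassium phosphate pH 7.5, 50 mM KCl, 10 mM 2-mercaptoethanol; 37 °C, 30 min; stopped with 1% SDS (final). PEI-cellulose TLC (0.1 M LiCl/3 M AcOH/3 M urea), imaging-plate radioactivity; activity from fraction of degradation products.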

Poly(ADP-ribose) glycohydrolase, sequence (Q9QYM2 whole entry): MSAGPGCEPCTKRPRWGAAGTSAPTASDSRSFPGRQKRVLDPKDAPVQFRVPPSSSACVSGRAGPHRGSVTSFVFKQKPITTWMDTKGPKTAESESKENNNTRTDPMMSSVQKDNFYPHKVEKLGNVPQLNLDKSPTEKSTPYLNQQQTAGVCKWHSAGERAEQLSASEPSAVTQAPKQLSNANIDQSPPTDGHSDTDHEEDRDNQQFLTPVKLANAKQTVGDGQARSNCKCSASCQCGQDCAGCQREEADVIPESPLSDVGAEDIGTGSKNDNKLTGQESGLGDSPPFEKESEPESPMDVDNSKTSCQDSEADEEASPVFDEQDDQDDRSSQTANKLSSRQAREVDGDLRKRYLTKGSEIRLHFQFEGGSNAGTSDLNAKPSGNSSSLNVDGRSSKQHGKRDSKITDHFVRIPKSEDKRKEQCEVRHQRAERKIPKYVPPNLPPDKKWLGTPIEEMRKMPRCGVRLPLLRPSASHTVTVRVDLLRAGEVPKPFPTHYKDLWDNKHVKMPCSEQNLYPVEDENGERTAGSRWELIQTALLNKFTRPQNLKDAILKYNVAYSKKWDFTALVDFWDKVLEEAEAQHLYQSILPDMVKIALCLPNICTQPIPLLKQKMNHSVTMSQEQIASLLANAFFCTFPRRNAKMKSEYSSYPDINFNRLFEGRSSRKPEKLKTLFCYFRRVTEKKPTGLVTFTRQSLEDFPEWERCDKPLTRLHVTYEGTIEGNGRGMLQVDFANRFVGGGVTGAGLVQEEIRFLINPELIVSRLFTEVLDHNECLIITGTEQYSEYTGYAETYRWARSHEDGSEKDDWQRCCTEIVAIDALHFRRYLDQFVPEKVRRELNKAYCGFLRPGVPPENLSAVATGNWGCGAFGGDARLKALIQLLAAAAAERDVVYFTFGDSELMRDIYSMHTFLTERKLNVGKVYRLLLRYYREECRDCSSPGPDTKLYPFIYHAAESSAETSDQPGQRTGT

SMILES	IC50
O=C(N/N=C/c1cc(O)c(O)c(O)c1)C(=O)N/N=C/c1cc(O)c(O)c(O)c1	2.8 µM
O=C(CCC(=O)N/N=C/c1ccc(O)c(O)c1O)N/N=C/c1ccc(O)c(O)c1O	9.8 µM
O=C(O[C@H]1[C@H](O)[C@@H](CO)OC(O)[C@@H]1O)c1cc(O)c(O)c(O)c1 (stereo partly drawn)	0.95 µM
Nc1ncnc2c1ncn2[C@@H]1O[C@H](CO[P@](=O)(O)O[P@@](=O)(O)OC[C@H]2NC[C@H](O)[C@@H]2O)[C@@H](O)[C@H]1O [ADENOSINE DIPHOSPHATE (HYDROXYMETHYL)PYRROLIDINEDIOL]	0.1 µM
O=C(CC(=O)N/N=C/c1cc(O)c(O)c(O)c1)N/N=C/c1cc(O)c(O)c(O)c1	15.4 µM
O=C(N/N=C/c1ccc(O)cc1O)c1cccc(C(=O)N/N=C/c2ccc(O)cc2O)c1	40.1 µM
O=C(N/N=C/c1c(O)cc(O)cc1O)c1ccc(C(=O)N/N=C/c2c(O)cc(O)cc2O)cc1	9.9 µM
O=C(N/N=C/c1cccc(O)c1O)c1ccc(C(=O)N/N=C/c2cccc(O)c2O)cc1	> 75 µM
O=C(N/N=C/c1ccc(O)cc1O)c1ccc(C(=O)N/N=C/c2ccc(O)cc2O)cc1	> 75 µM
O=C(N/N=C/c1ccc(O)c(O)c1)c1cccc(C(=O)N/N=C/c2ccc(O)c(O)c2)c1	19.2 µM
O=C(CCCC(=O)N/N=C/c1ccc(O)c(O)c1O)N/N=C/c1ccc(O)c(O)c1O	13.9 µM
O=C(N/N=C/c1ccc(O)c(O)c1O)c1cccc(C(=O)N/N=C/c2ccc(O)c(O)c2O)c1	3.1 µM

The next lines start with the values.

IC50	SMILES
1.6 µM	O=C(CC(=O)N/N=C/c1ccc(O)c(O)c1O)N/N=C/c1ccc(O)c(O)c1O
8.2 µM	O=C(CCC(=O)N/N=C/c1cc(O)c(O)c(O)c1)N/N=C/c1cc(O)c(O)c(O)c1
3.2 µM	O=C(N/N=C/c1cc(O)c(O)c(O)c1)c1cccc(C(=O)N/N=C/c2cc(O)c(O)c(O)c2)c1
3.1 µM	O=C(N/N=C/c1ccc(O)c(O)c1O)C(=O)N/N=C/c1ccc(O)c(O)c1O
1 µM	O=C(N/N=C/c1ccc(O)c(O)c1O)c1ccc(C(=O)N/N=C/c2ccc(O)c(O)c2O)cc1
27.4 µM	O=C(CCCC(=O)N/N=C/c1cc(O)c(O)c(O)c1)N/N=C/c1cc(O)c(O)c(O)c1
2.9 µM	O=C(O)CCN1C(=O)/C(=C2\C(=O)c3cc(Br)ccc3N2Cc2c(Cl)cccc2Cl)SC1=S
> 75 µM	O=C(N/N=C/c1ccc(O)c(O)c1)c1ccc(C(=O)N/N=C/c2ccc(O)c(O)c2)cc1
18.8 µM	O=C(N/N=C/c1c(O)cc(O)cc1O)c1cccc(C(=O)N/N=C/c2c(O)cc(O)cc2O)c1
14.8 µM	O=C(N/N=C/c1cccc(O)c1O)c1cccc(C(=O)N/N=C/c2cccc(O)c2O)c1
2.1 µM	O=C(N/N=C/c1cc(O)c(O)c(O)c1)c1ccc(C(=O)N/N=C/c2cc(O)c(O)c(O)c2)cc1
